The source of these data is publication PMC3969656 (Pharmacognosy Magazine, 2014).

The nature of data set [1]: Stability of analytes in rat plasma QC samples and postpreparative stability. It is filed as in vitro ADME. Particulars: for Stability in rat plasma, recovered percentage: QC samples (0.1, 0.5, and 5.0 μg/mL); for Postpreparative stability: prepared samples, 24 h storage at 4°C. A digest of the protocol:
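Drug-free rat plasma was spiked to give QC samples at 0.1, 0.5 and 5.0 μg/mL. Samples were stored at room temperature or -20°C. For postpreparative stability, extracted samples were held at 4°C. Samples were extracted with acetonitrile plus isoliquiritin IS and quantified by C18 water/acetonitrile gradient HPLC-UV at 330 nm. Results are given as percent recovered.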

The conditions of data set [2]: ref Park et al., 21, cited from earlier work.
Where [3] appears, read: 12 h storage at room temperature.

Molecules are shown by their SMILES.

Consider `CC1(C)Oc2cc3oc(=O)ccc3cc2C[C@@H]1O` [Decursinol, decursinol], for which the entries for the “Stability in rat plasma, recovered percentage” value in data set [1] (4-weeks storage at -20°C) and in data set [1] (setting [3]) were 100.9 ± 5.9% and 89.9 ± 10.6%, respectively. In addition, the Postpreparative stability in data set [1] amounted to 97.8 ± 5.4%.
For the molecule `CC(C)(O[C@@H]1O[C@H](CO)[C@@H](O)[C@H](O)[C@H]1O)[C@H]1Cc2cc3ccc(=O)oc3cc2O1` [Nodakenin, nodakenin], the “Stability in rat plasma, recovered percentage” value was found to be 99.0 ± 4.4% in data set [1] (4-weeks storage at -20°C) and 97.8 ± 7.1% in data set [1] (setting [3]). In addition, the Postpreparative stability in data set [1] is on record as 100.5 ± 6.1%.
For `CC(C)=CC(=O)O[C@H]1Cc2cc3ccc(=O)oc3cc2OC1(C)C` [decursin], in data set [2] (intravenous administration of decursin), the “Plasma level after intravenous administration” value is on record as “rapidly decreased”. For the same molecule, in data set [2], the Hepatic first-pass metabolism entry is on record as “extensive hepatic first-pass metabolism”.
